The source of these data is ChEMBL document CHEMBL3244286, “Inactivation of trypsin-like proteases by sulfonylation. Variation of positively charged group and inhibitor length” (J Med Chem, 1978).

One assay deals with Prothrombin (Bos taurus, UniProt P00735). Description: Competitive inhibition of 16 X 10^-7 M bovine thrombin using Z-Lys-nitrophenyl ester as substrate incubated up to 1 hr at pH 6. In short, it runs like this:
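Ki for competitive inhibition was determined at pH 6 against Z-Lys-nitrophenyl ester hydrolysis, following previously published procedures. Active enzyme concentration was set by titration with methylumbelliferyl p-guanidinobenzoate. Inhibitors were added from DMF stock solutions, with DMF at no more than 1% of the reaction mixture.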

Assay [1] deals with Urokinase-type plasminogen activator (Homo sapiens) (UniProt P00749). In words: Inhibition of 2 X 10^-7 M human urokinase using Z-Lys-thiobenzyl ester as substrate assessed as second-order rate inactivation constant incubated up to 1 hr at pH 7.4. The conditions noted are these: in the assay text read “51 X 10^-7 M” for “2 X 10^-7 M”. In outline: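 Purified urokinase incubated with inhibitor at room temperature in 0.1 M tris chloride, pH 7.4, with no more than 1% DMF. Residual activity in aliquots was read with Z-Lys-thiobenzyl ester. Enzyme was active-site titrated with methylumbelliferyl p-guanidinobenzoate. First-order k1 = 0.693/t1/2 (min), divided by inhibitor concentration to give the second-order rate. Incubations were not run past 1 h when loss was low.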

The nature of assay [2]: Competitive inhibition of 6.4 X 10^-7 M bovine trypsin using Z-Lys-nitrophenyl ester as substrate incubated up to 1 hr at pH 6. Set-up: species or system Bos taurus. In short, it runs like this: (§1)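 Ki for competitive inhibition measured at pH 6 with Z-Lys-nitrophenyl ester as substrate. Enzyme concentrations were set by active-site titration with methylumbelliferyl p-guanidinobenzoate. Compounds were added from DMF stocks, with no more than 1% DMF in the reaction.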

For the next assay, the species on record is Bos taurus. In words: Inhibition of 6.4 X 10^-7 M bovine trypsin using Z-Lys-nitrophenyl ester as substrate assessed as second-order rate inactivation constant incubated up to 1 hr at pH 7.4. In outline: (§2)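 Enzyme and inhibitor incubated at room temperature in 0.1 M tris chloride, pH 7.4, with no more than 1% DMF from stocks. Aliquots were withdrawn and residual activity was assayed with Z-Lys-nitrophenyl ester. Protease concentration was set by methylumbelliferyl p-guanidinobenzoate titration. Decay was first order, k1 = 0.693/t1/2 (min), and the second-order constant is k1 divided by inhibitor concentration. Incubations with little loss of activity were stopped at 1 h.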

Assay [3] has as its target Prothrombin (Bos taurus) (UniProt P00735). In words: Inhibition of 16 X 10^-7 M bovine thrombin using Z-Lys-nitrophenyl ester as substrate assessed as second-order rate inactivation constant incubated up to 1 hr at pH 7.4. In outline:
as §2

In assay [4] the target is T1, Plasminogen (Homo sapiens, UniProt P00747). Description: Competitive inhibition of 4.8 X 10^-7 M human plasmin using Z-Lys-nitrophenyl ester as substrate incubated up to 1 hr at pH 6. In outline: as §1
T1 sequence (P00747 97-580 limits assumed): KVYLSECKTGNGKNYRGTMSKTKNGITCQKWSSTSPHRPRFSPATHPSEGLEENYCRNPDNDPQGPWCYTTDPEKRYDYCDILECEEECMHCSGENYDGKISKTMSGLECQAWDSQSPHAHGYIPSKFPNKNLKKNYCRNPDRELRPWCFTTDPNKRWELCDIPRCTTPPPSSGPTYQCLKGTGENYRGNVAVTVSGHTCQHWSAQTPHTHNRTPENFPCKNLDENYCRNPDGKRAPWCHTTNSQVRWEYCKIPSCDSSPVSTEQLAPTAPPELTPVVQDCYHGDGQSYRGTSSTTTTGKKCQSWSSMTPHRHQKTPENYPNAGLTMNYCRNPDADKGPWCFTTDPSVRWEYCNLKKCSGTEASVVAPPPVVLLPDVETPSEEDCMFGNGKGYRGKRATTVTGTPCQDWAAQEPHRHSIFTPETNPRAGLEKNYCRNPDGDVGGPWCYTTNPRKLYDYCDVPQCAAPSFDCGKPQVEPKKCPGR
T1 sequence (P00747 581-810 limits assumed): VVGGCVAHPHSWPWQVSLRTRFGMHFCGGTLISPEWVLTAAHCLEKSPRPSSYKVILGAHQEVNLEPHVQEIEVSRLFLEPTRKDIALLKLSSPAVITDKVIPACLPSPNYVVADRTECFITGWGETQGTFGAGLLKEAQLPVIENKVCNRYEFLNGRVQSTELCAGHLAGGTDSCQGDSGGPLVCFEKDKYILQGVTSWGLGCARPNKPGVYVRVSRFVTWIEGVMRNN
In assay [5] the target is T2, Plasma kallikrein (Homo sapiens, UniProt P03952). Description: Competitive inhibition of 2 X 10^-7 M human plasma kallikrein using Z-Lys-nitrophenyl ester as substrate incubated up to 1 hr at pH 6. In outline:
as §1

Assay [6] deals with T1, Plasminogen. In words: Inhibition of 4.8 X 10^-7 M human plasmin using Z-Lys-nitrophenyl ester as substrate assessed as second-order rate inactivation constant incubated up to 1 hr at pH 7.4. In outline: as §2
The target of assay [7] is T2, Plasma kallikrein. Description: Inhibition of 2 X 10^-7 M human plasma kallikrein using Z-Lys-nitrophenyl ester as substrate assessed as second-order rate inactivation constant incubated up to 1 hr at pH 7.4. In outline: as §2
Assay [8] has as its target T2, Plasma kallikrein. In words: Inhibition of 2 X 10^-7 M human plasma kallikrein using Z-Lys-nitrophenyl ester as substrate assessed as half time required for enzyme inactivation at 5X10'-6 M at pH 7.4. The conditions noted are these: in the assay text read “5.4X10'-4 M” for “5X10'-6 M”. In short, it runs like this: as §2
The target in assay [9] is Urokinase-type plasminogen activator (Homo sapiens) (UniProt P00749). In words: Inhibition of 51 X 10^-7 M human urokinase using Z-Lys-thiobenzyl ester as substrate assessed as second-order rate inactivation constant incubated up to 1 hr at pH 7.4.
Assay [10] deals with Prothrombin (Bos taurus) (UniProt P00735). Description: Inhibition of 16 X 10^-7 M bovine thrombin using Z-Lys-nitrophenyl ester as substrate assessed as half time required for enzyme inactivation at 5X10'-5 M at pH 7.4. In short, it runs like this:
as §2

T2 sequence (P03952 20-390 limits assumed): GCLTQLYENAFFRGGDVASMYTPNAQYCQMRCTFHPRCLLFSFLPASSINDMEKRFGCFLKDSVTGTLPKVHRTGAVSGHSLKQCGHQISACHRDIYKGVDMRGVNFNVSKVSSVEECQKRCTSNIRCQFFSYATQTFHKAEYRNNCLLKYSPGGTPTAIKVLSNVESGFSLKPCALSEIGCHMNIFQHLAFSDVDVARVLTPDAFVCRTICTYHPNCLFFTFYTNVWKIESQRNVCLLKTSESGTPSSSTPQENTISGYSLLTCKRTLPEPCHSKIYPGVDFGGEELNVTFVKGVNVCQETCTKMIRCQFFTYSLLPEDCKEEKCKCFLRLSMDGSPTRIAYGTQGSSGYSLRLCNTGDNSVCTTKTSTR
T2 sequence (P03952 391-638 limits assumed): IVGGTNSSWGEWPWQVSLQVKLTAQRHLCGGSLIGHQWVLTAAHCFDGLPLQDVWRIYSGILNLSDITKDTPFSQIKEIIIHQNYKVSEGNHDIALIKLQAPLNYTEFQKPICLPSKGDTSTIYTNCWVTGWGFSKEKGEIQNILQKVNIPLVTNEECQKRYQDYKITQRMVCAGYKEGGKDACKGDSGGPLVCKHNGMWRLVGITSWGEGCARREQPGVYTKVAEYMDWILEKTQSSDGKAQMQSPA

By Ki is commonly meant the dissociation constant of the complex between target and ligand, obtained from inhibition or displacement. Lower therefore signals a stronger hold on the target. Turning to `N=C(N)SCc1ccc(CS(=O)(=O)Oc2ccc([N+](=O)[O-])cc2)cc1`, the Ki is 930 µM at Prothrombin, 390 µM in assay [2], 1.15 mM at Plasminogen [4] and 320 µM on Plasma kallikrein [5]. The Kinact in [1] was 600 M⁻¹ min⁻¹; in the assay listed under Bos taurus, 1500 M⁻¹ min⁻¹; on Prothrombin (Bos taurus) [3] it was 0 M⁻¹ min⁻¹; on Plasminogen [6], 7 M⁻¹ min⁻¹.
On to `C[S+](C)Cc1ccc(S(=O)(=O)Oc2ccc([N+](=O)[O-])cc2)cc1`, for which the Kinact in the assay filed under Bos taurus, at Prothrombin (Bos taurus) [3], on Plasma kallikrein [7] and at Plasminogen [6] was 0 M⁻¹ min⁻¹ each time.
In the case of `C[S+](C)c1cccc(CS(=O)(=O)Oc2ccc([N+](=O)[O-])cc2)c1`, the Kinact in the assay filed under Bos taurus, on Prothrombin (Bos taurus) [3], at Plasma kallikrein [7] and on Plasminogen [6] was 0 M⁻¹ min⁻¹ in each case.
Regarding `N=C(N)SCc1ccc(S(=O)(=O)Oc2ccc([N+](=O)[O-])cc2)cc1`, the T1/2 is more than 2 h on Plasma kallikrein [8] and 22 min at Prothrombin (Bos taurus) [10]. The Kinact in [9] was determined as 92 M⁻¹ min⁻¹; on Prothrombin (Bos taurus) [3], 580 M⁻¹ min⁻¹; at Plasma kallikrein [7] it was 11 M⁻¹ min⁻¹; on Plasminogen [6], 125 M⁻¹ min⁻¹.
As to `O=[N+]([O-])c1ccc(OS(=O)(=O)Cc2cccc(-[n+]3ccccc3)c2)cc1`, the Kinact (in assay [1]; in the assay listed under Bos taurus; on Prothrombin (Bos taurus) [3]; on Plasma kallikrein [7]; on Plasminogen [6]) was 0 M⁻¹ min⁻¹ each time.
`CNC(=N)SCc1ccc(S(=O)(=O)Oc2ccc([N+](=O)[O-])cc2)cc1`: the Kinact in the assay filed under Bos taurus, on Prothrombin (Bos taurus) [3], on Plasma kallikrein [7] and on Plasminogen [6] was 0 M⁻¹ min⁻¹ each time.
For `O=[N+]([O-])c1ccc(OS(=O)(=O)c2ccc(C[n+]3ccccc3)cc2)cc1`, the Kinact in the assay listed under Bos taurus, at Prothrombin (Bos taurus) [3] and on Plasminogen [6] was 0 M⁻¹ min⁻¹ in each case.
For `C[S+](C)c1ccc(CS(=O)(=O)Oc2ccc([N+](=O)[O-])cc2)cc1`, the Kinact in the assay filed under Bos taurus, at Prothrombin (Bos taurus) [3], at Plasma kallikrein [7] and on Plasminogen [6] was 0 M⁻¹ min⁻¹ throughout.
`N=C(N)SCc1ccc(CS(=O)(=O)Oc2cccc([N+](=O)[O-])c2)cc1`: the Kinact in the assay filed under Bos taurus is 430 M⁻¹ min⁻¹; at Prothrombin (Bos taurus) [3], 0 M⁻¹ min⁻¹; on Plasma kallikrein [7], 0 M⁻¹ min⁻¹; on Plasminogen [6], 0 M⁻¹ min⁻¹.
`O=[N+]([O-])c1ccc(OS(=O)(=O)Cc2ccc(-[n+]3ccccc3)cc2)cc1`: the Kinact in the assay filed under Bos taurus, at Prothrombin (Bos taurus) [3], on Plasma kallikrein [7] and on Plasminogen [6] was 0 M⁻¹ min⁻¹ each time.
`C[N+](C)(C)Cc1ccc(S(=O)(=O)Oc2ccc([N+](=O)[O-])cc2)cc1`: the Kinact came out at 147 M⁻¹ min⁻¹ on Prothrombin (Bos taurus) [3], 0 M⁻¹ min⁻¹ at Plasma kallikrein [7] and 50 M⁻¹ min⁻¹ on Plasminogen [6].
